Experimental data pooled from the literature.
Compare with care: the assays were run in different laboratories.
Target: LIM domain kinase 1 (LIMK1, Homo sapiens, UniProt P53667)

For `COc1cc(Nc2ncc(F)c(Nc3ccc4c(n3)NC(=O)C(C)(C)O4)n2)cc(OC)c1OC`, the inhibition was 85% (binding; competition with immobilised ligand; 10 µM).
For `COc1ncccc1-c1cnn2ccc(N3CCN(C(=O)OC(C)C)CC3)nc12`, the remaining binding was 100% (binding; competition with immobilised ligand; 1 µM).
`Cn1cc(-c2cccc(N3CCc4c(sc5c4CC(C)(C)C5)C3=O)c2CO)cc(Nc2ccncn2)c1=O` has an inhibition of 9% (enzyme activity; inhibitor; 1 µM).
For `Cn1cncc1[C@](O)(COc1ccc(C#N)cc1-c1ccc(OC(F)(F)F)cc1)c1ccc(C#N)cc1`, the remaining binding was 89% (cell-free assay; competition with immobilised ligand; 1 µM).
`O=c1[nH]c2ccccc2n1C1CCN(Cc2ccc(-c3[nH]c4cc5ncnc5cc4nc3-c3ccccc3)cc2)CC1` has a remaining signal of 110% (cell-free assay; 0.5 µM).
`Cn1cc(-c2cc(F)cc(N3CCn4c(cc5c4CCCC5)C3=O)c2CO)cc(Nc2ccc(N3CCN(C4COC4)CC3)cn2)c1=O` has an inhibition of 2% (enzyme activity; inhibitor; 0.1 µM).
For `Nc1ncc(-c2nc(N3CCOCC3)nc(N3CCOCC3)n2)c(C(F)F)n1`, the remaining binding was 86% (binding; competition with immobilised ligand; 10 µM).
`CC(C)(C)c1cc(C=C(C#N)C#N)cc(Br)c1O` gave a remaining activity of 98.5% (enzyme activity; inhibitor; 0.5 µM).
`Cc1nn(C)cc1-c1nc2c(N3CCN(Cc4ccc(Cl)cc4)CC3)c(Cl)cnc2[nH]1` has a remaining binding of 58% (binding; competition with immobilised ligand; 1 µM).
`N#CC1(c2ccccn2)CCN(Cc2cc(C(=O)O)c(=O)n3ccccc23)CC1` has a remaining binding of 100% (cell-free assay; competition with immobilised ligand; 1 µM).
